In ChEMBL document CHEMBL1255289, “In vitro antifungal activities of isavuconazole (BAL4815), voriconazole, and fluconazole against 1,007 isolates of zygomycete, Candida, Aspergillus, Fusarium, and Scedosporium species” (2008):
Converted amounts (≈) assume the structure as drawn.

What was measured:
[1] = system: Scedosporium apiospermum; assay: Antifungal activity against Scedosporium apiospermum isolates assessed as lowest compound concentration that produced slight growth or approximately 25% of that of growth control after 24 hrs by CLSI M38-A procedure based assay; assay type: functional
[2] = system: Lomentospora prolificans; assay: Antifungal activity against Scedosporium prolificans isolates assessed as lowest compound concentration that produced complete inhibition of microbial growth after 24 hrs by CLSI M38-A procedure based assay; assay type: functional
[3] = system: Lomentospora prolificans; assay: Antifungal activity against Scedosporium prolificans isolates assessed as lowest compound concentration that produced slight growth or approximately 25% of that of growth control after 24 hrs by CLSI M38-A procedure based assay; assay type: functional
[4] = system: Nakaseomyces glabratus; assay: Antifungal activity against Candida glabrata isolates after 48 hrs by CLSI M27-A2 procedure based assay; assay type: functional
Summary of the method: (§1)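 Candida isolates tested by CLSI M27-A2 broth microdilution at final 0.015–16 µg/ml, or 0.125–128 µg/ml for the comparator azole. Incubation was at 35°C with a visual read at 48 h. MIC-2 was the lowest concentration giving a prominent turbidity drop, about 50% growth inhibition.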

[5] = system: Candida tropicalis; assay: Antifungal activity against Candida tropicalis isolates after 48 hrs by CLSI M27-A2 procedure based assay; assay type: functional; summary of the method: as §1
[6] = system: Candida; assay: Antifungal activity against Candida sp. isolates after 48 hrs by CLSI M27-A2 procedure based assay; assay type: functional
Summary of the method: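 Candida isolates were stored at –70°C as yeast suspensions and subcultured on potato dextrose or Sabouraud agar before use. Broth microdilution used DMSO drug stocks, with final well concentrations of 0.015–16 or 0.125–128 µg/ml depending on the azole. Plates were incubated at 35°C and read macroscopically at 48 h. MIC-2 was the lowest concentration giving a prominent turbidity decrease (~50% growth inhibition).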

[7] = system: Pichia kudriavzevii; assay: Antifungal activity against Candida krusei isolates after 48 hrs by CLSI M27-A2 procedure based assay; assay type: functional; summary of the method: as §1
[8] = system: Aspergillus fumigatus; assay: Antifungal activity against Aspergillus fumigatus isolates by Etest; assay type: functional
Summary of the method: (§2)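 Etest on RPMI agar with 2% glucose, swab-inoculated with the microdilution spore or yeast suspension taken before its 50-fold dilution. Plates were incubated at 35°C and read at 48 h. The MIC was the ellipse–scale intercept, raised to the next twofold dilution step.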

[9] = system: Aspergillus flavus; assay: Antifungal activity against Aspergillus flavus isolates by Etest; assay type: functional; summary of the method: as §2
[10] = system: Aspergillus niger; assay: Antifungal activity against Aspergillus niger isolates by Etest; assay type: functional; summary of the method: as §2
[11] = system: Aspergillus terreus; assay: Antifungal activity against Aspergillus terreus isolates by Etest; assay type: functional; summary of the method: as §2
[12] = system: Aspergillus sp.; assay: Antifungal activity against Aspergillus sp. isolates by Etest; assay type: functional; summary of the method: as §2
[13] = system: Mucor; assay: Antifungal activity against Mucor isolates by Etest; assay type: functional
Summary of the method: (§3)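 Etest. The spore inoculum used for microdilution, taken before the 50-fold dilution, was swabbed onto RPMI agar with 2% glucose, strips applied, and plates held at 35°C and read at 24 h. The MIC was where the inhibition ellipse met the strip scale, rounded up to the next twofold dilution.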

[14] = system: Rhizopus; assay: Antifungal activity against Rhizopus isolates by Etest; assay type: functional; summary of the method: as §3
[15] = system: Absidia; assay: Antifungal activity against Absidia isolates by Etest; assay type: functional; summary of the method: as §3
[16] = system: Cunninghamella; assay: Antifungal activity against Cunninghamella isolates by Etest; assay type: functional; summary of the method: as §3
[17] = system: Syncephalastrum; assay: Antifungal activity against Syncephalastrum isolates by Etest; assay type: functional; summary of the method: as §3
[18] = system: Scedosporium apiospermum; assay: Antifungal activity against Scedosporium apiospermum isolates by Etest; assay type: functional; summary of the method: as §2
[19] = system: Lomentospora prolificans; assay: Antifungal activity against Scedosporium prolificans isolates by Etest; assay type: functional; summary of the method: as §2
[20] = system: Candida albicans; assay: Antifungal activity against Candida albicans isolates by Etest; assay type: functional; summary of the method: as §2
[21] = system: Candida parapsilosis; assay: Antifungal activity against Candida parapsilosis isolates by Etest; assay type: functional; conditions: Lodderomyces parapsilosis; summary of the method: as §2
[22] = system: Nakaseomyces glabratus; assay: Antifungal activity against Candida glabrata isolates by Etest; assay type: functional; summary of the method: as §2
[23] = system: Candida tropicalis; assay: Antifungal activity against Candida tropicalis isolates by Etest; assay type: functional; summary of the method: as §2
[24] = system: Candida; assay: Antifungal activity against Candida sp. isolates by Etest; assay type: functional; summary of the method: as §2
[25] = system: Pichia kudriavzevii; assay: Antifungal activity against Candida krusei isolates by Etest; assay type: functional; summary of the method: as §2
[26] = system: Fusarium; assay: Antifungal activity against Fusarium sp. isolates by Etest; assay type: functional; summary of the method: as §2
[27] = system: Fusarium; assay: Antifungal activity against Fusarium sp. isolates assessed as lowest compound concentration that produced complete inhibition of microbial growth after 24 hrs by CLSI M38-A procedure based assay; assay type: functional
[28] = system: Fusarium; assay: Antifungal activity against Fusarium sp. isolates assessed as lowest compound concentration that produced slight growth or approximately 25% of that of growth control after 24 hrs by CLSI M38-A procedure based assay; assay type: functional
[29] = system: Fusarium; assay: Antifungal activity against Fusarium sp. isolates assessed as lowest compound concentration that produced complete inhibition of microbial growth by CLSI M38-A procedure based assay

SMILES: C[C@@H](c1nc(-c2ccc(C#N)cc2)cs1)[C@](O)(Cn1cncn1)c1cc(F)ccc1F [ISAVUCONAZOLE]
- MIC90 [1]: 2 µg/mL (≈ 4.57 µM)
- MFC50 [2]: >16 µg/mL
- MFC90 [2]: >16 µg/mL
- MFC ([2]; Lomentospora prolificans, 24 h): > 16 µg/mL
- MIC ([2]; Lomentospora prolificans, 24 h): > 16 µg/mL
- MIC [3]: 4 µg/mL (≈ 9.14 µM)
- MFC50 [4]: 16 µg/mL (≈ 36.6 µM)
- MFC90 [4]: >16 µg/mL
- MFC ([4]; Nakaseomyces glabratus, 48 h): 0.03 µg/mL (≈ 0.0686 µM)
- MIC50 ([4]; Nakaseomyces glabratus, 48 h): 0.25 µg/mL (≈ 0.571 µM)
- MIC90 ([4]; Nakaseomyces glabratus, 48 h): 1 µg/mL (≈ 2.29 µM)
- MFC50 [5]: >16 µg/mL
- MFC90 [5]: >16 µg/mL
- MFC ([5]; Candida tropicalis, 48 h): 2 µg/mL (≈ 4.57 µM)
- MIC ([5]; Candida tropicalis, 48 h): < 0.015 µg/mL
- MIC50 ([5]; Candida tropicalis, 48 h): < 0.015 µg/mL
- MIC90 ([5]; Candida tropicalis, 48 h): 0.06 µg/mL (≈ 0.137 µM)
- MFC [6]: 0.003 µg/mL (≈ 0.00686 µM)
- MIC [6]: > 0.015 µg/mL
- MFC [7]: 0.5 µg/mL (≈ 1.14 µM)
- MIC [7]: 0.125 µg/mL (≈ 0.286 µM)
- MIC [8]: 0.047 µg/mL (≈ 0.107 µM)
- MIC50 [8]: 0.25 µg/mL (≈ 0.571 µM)
- MIC90 [8]: 0.5 µg/mL (≈ 1.14 µM)
- MIC [9]: 0.016 µg/mL (≈ 0.0366 µM)
- MIC50 [9]: 0.38 µg/mL (≈ 0.869 µM)
- MIC90 [9]: 0.5 µg/mL (≈ 1.14 µM)
- MIC [10]: 0.094 µg/mL (≈ 0.215 µM)
- MIC50 [10]: 0.5 µg/mL (≈ 1.14 µM)
- MIC90 [10]: 0.75 µg/mL (≈ 1.71 µM)
- MIC50 [11]: 0.38 µg/mL (≈ 0.869 µM)
- MIC90 [11]: 0.5 µg/mL (≈ 1.14 µM)
- MIC [12]: 0.02 µg/mL (≈ 0.0457 µM)
- MIC [13]: 0.19 µg/mL (≈ 0.434 µM)
- MIC50 [13]: 2 µg/mL (≈ 4.57 µM)
- MIC90 [13]: > 32 µg/mL
- MIC50 [14]: 1 µg/mL (≈ 2.29 µM)
- MIC90 [14]: > 32 µg/mL
- MIC [15]: 0.25 µg/mL (≈ 0.571 µM)
- MIC [16]: 0.38 µg/mL (≈ 0.869 µM)
- MIC [17]: 0.25 µg/mL (≈ 0.571 µM)
- MIC [18]: > 32 µg/mL
- MIC50 [19]: > 32 µg/mL
- MIC90 [19]: > 32 µg/mL
- MIC50 [20]: 0.004 µg/mL (≈ 0.00914 µM)
- MIC90 [20]: 0.015 µg/mL (≈ 0.0343 µM)
- MIC50 [21]: 0.004 µg/mL (≈ 0.00914 µM)
- MIC90 [21]: 0.023 µg/mL (≈ 0.0526 µM)
- MIC50 [22]: 0.094 µg/mL (≈ 0.215 µM)
- MIC90 [22]: 0.38 µg/mL (≈ 0.869 µM)
- MIC [23]: 0.003 µg/mL (≈ 0.00686 µM)
- MIC50 [23]: 0.015 µg/mL (≈ 0.0343 µM)
- MIC90 [23]: 0.125 µg/mL (≈ 0.286 µM)
- MIC [24]: 0.004 µg/mL (≈ 0.00914 µM)
- MIC [25]: 0.012 µg/mL (≈ 0.0274 µM)
- MIC [26]: 0.38 µg/mL (≈ 0.869 µM)
- MIC50 [26]: > 32 µg/mL
- MIC90 [26]: > 32 µg/mL
- MFC50 [27]: >16 µg/mL
- MFC ([27]; Fusarium, 24 h): 4 µg/mL (≈ 9.14 µM)
- MIC50 ([27]; Fusarium, 24 h): 16 µg/mL (≈ 36.6 µM)
- MIC90 ([27]; Fusarium, 24 h): > 16 µg/mL
- MIC50 [28]: 16 µg/mL (≈ 36.6 µM)
- MIC90 [28]: > 16 µg/mL
- MFC90 [29]: >16 µg/mL
